Laboratory results: ChEMBL document CHEMBL5058577, “EUbOPEN Chemogenomics Library 2 (Multiplex)” (2022)

Test system: U2OS
Test: Multiplex assay against U2OS
Assay type: toxicity, cell-based
Settings: human
Outline: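 Hoechst33342, BioTracker Green Microtubule Cytoskeleton Dye, MitoTracker Red and Annexin V Alexa Fluor 680 were added to live cells at seeding, and imaging on a CQ1 microscope at 37°C and 5% CO2 followed compound addition. Gating by CellPathfinder machine learning separated cells into Hoechst high-intensity objects or normal cells, then normal cells into healthy, pyknosed or fragmented nuclei, then pyknosed cells into mitotic or apoptotic. Per cents of healthy-nucleus cells are reported for the tubulin, mitochondrial-mass and membrane-permeability phenotypes.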

[1] = 12 h, 1 µM, compound concentration 1 uM, replicate 1
[2] = 12 h, 1 µM, compound concentration 1 uM, replicate 2
[3] = 12 h, 10 µM, compound concentration 10 uM, replicate 1
[4] = 12 h, 10 µM, compound concentration 10 uM, replicate 2
[5] = 24 h, 1 µM, compound concentration 1 uM, replicate 1
[6] = 24 h, 1 µM, compound concentration 1 uM, replicate 2
[7] = 24 h, 10 µM, compound concentration 10 uM, replicate 1
[8] = 24 h, 10 µM, compound concentration 10 uM, replicate 2
[9] = 48 h, 1 µM, compound concentration 1 uM, replicate 1
[10] = 48 h, 1 µM, compound concentration 1 uM, replicate 2
[11] = 48 h, 10 µM, compound concentration 10 uM, replicate 1
[12] = 48 h, 10 µM, compound concentration 10 uM, replicate 2

## COc1cccc2c1c(NS(=O)(=O)c1ccc(Cl)s1)nn2Cc1cccc(CNC(=O)C(C)(C)O)c1
[1]
  Population Apoptotic (%): 86%
  Population Fragmented Nuclei (%): 23%
  Population Healthy Nuclei (%): 67%
  Population Hoechst High Intensity Objects (%): 3%
  Population Membrane Permeable-Phenotype (%): 4%
  Population Mitochondria Different-Phenotype (%): 1%
  Population Mitotic Cells (%): 13%
  Population Normal (%): 96%
  Population Pyknosed Nuclei (%): 9%
  Population Tubulin-Different-Phenotype (%): 1%
  Total Cell Count: 261
[2]
  Population Apoptotic (%): 81%
  Population Fragmented Nuclei (%): 29%
  Population Healthy Nuclei (%): 64%
  Population Hoechst High Intensity Objects (%): 6%
  Population Membrane Permeable-Phenotype (%): 7%
  Population Mitochondria Different-Phenotype (%): 3%
  Population Mitotic Cells (%): 18%
  Population Normal (%): 93%
  Population Pyknosed Nuclei (%): 5%
  Population Tubulin-Different-Phenotype (%): 6%
  Total Cell Count: 201
[3]
  Population Apoptotic (%): 76%
  Population Fragmented Nuclei (%): 26%
  Population Healthy Nuclei (%): 65%
  Population Hoechst High Intensity Objects (%): 1%
  Population Membrane Permeable-Phenotype (%): 6%
  Population Mitochondria Different-Phenotype (%): 2%
  Population Mitotic Cells (%): 23%
  Population Normal (%): 98%
  Population Pyknosed Nuclei (%): 8%
  Population Tubulin-Different-Phenotype (%): 4%
  Total Cell Count: 264
[4]
  Population Apoptotic (%): 83%
  Population Fragmented Nuclei (%): 25%
  Population Healthy Nuclei (%): 70%
  Population Hoechst High Intensity Objects (%): 5%
  Population Membrane Permeable-Phenotype (%): 8%
  Population Mitochondria Different-Phenotype (%): 3%
  Population Mitotic Cells (%): 16%
  Population Normal (%): 94%
  Population Pyknosed Nuclei (%): 4%
  Population Tubulin-Different-Phenotype (%): 2%
  Total Cell Count: 140
[5]
  Population Apoptotic (%): 96%
  Population Fragmented Nuclei (%): 20%
  Population Healthy Nuclei (%): 70%
  Population Hoechst High Intensity Objects (%): 1%
  Population Membrane Permeable-Phenotype (%): 5%
  Population Mitochondria Different-Phenotype (%): 1%
  Population Mitotic Cells (%): 3%
  Population Normal (%): 98%
  Population Pyknosed Nuclei (%): 8%
  Population Tubulin-Different-Phenotype (%): 3%
  Total Cell Count: 307
[6]
  Population Apoptotic (%): 90%
  Population Fragmented Nuclei (%): 28%
  Population Healthy Nuclei (%): 66%
  Population Hoechst High Intensity Objects (%): 5%
  Population Membrane Permeable-Phenotype (%): 8%
  Population Mitochondria Different-Phenotype (%): 3%
  Population Mitotic Cells (%): 9%
  Population Normal (%): 94%
  Population Pyknosed Nuclei (%): 4%
  Population Tubulin-Different-Phenotype (%): 6%
  Total Cell Count: 242
[7]
  Population Apoptotic (%): 90%
  Population Fragmented Nuclei (%): 25%
  Population Healthy Nuclei (%): 64%
  Population Hoechst High Intensity Objects (%): 1%
  Population Membrane Permeable-Phenotype (%): 5%
  Population Mitochondria Different-Phenotype (%): 3%
  Population Mitotic Cells (%): 10%
  Population Normal (%): 98%
  Population Pyknosed Nuclei (%): 10%
  Population Tubulin-Different-Phenotype (%): 2%
  Total Cell Count: 304
[8]
  Population Apoptotic (%): 88%
  Population Healthy Nuclei (%): 68%
  Population Hoechst High Intensity Objects (%): 5%
  Population Membrane Permeable-Phenotype (%): 8%
  Population Mitochondria Different-Phenotype (%): 4%
  Population Mitotic Cells (%): 11%
  Population Normal (%): 94%
  Population Pyknosed Nuclei (%): 5%
  Total Cell Count: 167
[9]
  Population Apoptotic (%): 95%
  Population Fragmented Nuclei (%): 14%
  Population Healthy Nuclei (%): 76%
  Population Hoechst High Intensity Objects (%): 1%
  Population Membrane Permeable-Phenotype (%): 4%
  Population Mitochondria Different-Phenotype (%): 1%
  Population Mitotic Cells (%): 4%
  Population Normal (%): 98%
  Population Pyknosed Nuclei (%): 9%
  Population Tubulin-Different-Phenotype (%): 2%
  Total Cell Count: 463
[10]
  Population Apoptotic (%): 74%
  Population Fragmented Nuclei (%): 22%
  Population Healthy Nuclei (%): 68%
  Population Hoechst High Intensity Objects (%): 7%
  Population Membrane Permeable-Phenotype (%): 5%
  Population Mitochondria Different-Phenotype (%): 4%
  Population Mitotic Cells (%): 25%
  Population Normal (%): 92%
  Population Tubulin-Different-Phenotype (%): 5%
  Total Cell Count: 314
[11]
  Population Apoptotic (%): 93%
  Population Fragmented Nuclei (%): 20%
  Population Healthy Nuclei (%): 71%
  Population Hoechst High Intensity Objects (%): 2%
  Population Membrane Permeable-Phenotype (%): 5%
  Population Mitochondria Different-Phenotype (%): 2%
  Population Mitotic Cells (%): 6%
  Population Normal (%): 97%
  Population Pyknosed Nuclei (%): 8%
  Population Tubulin-Different-Phenotype (%): 3%
  Total Cell Count: 413
[12]
  Population Apoptotic (%): 100%
  Population Fragmented Nuclei (%): 22%
  Population Hoechst High Intensity Objects (%): 3%
  Population Mitochondria Different-Phenotype (%): 3%
  Population Mitotic Cells (%): 0%
  Population Normal (%): 96%
  Population Pyknosed Nuclei (%): 5%
  Total Cell Count: 235
